From PubChem BioAssay
HSF1 activator – HSF-1 activators, primary screen, NIH3T3-HGL cells, MG132 stress, luminescence, single point; NIH3T3-HGL HSF-1 luciferase reporter, 8 h; 100% = twice DMSO control signal; activation, % at 9 µM; 300,000 compounds, 1.7% hits; AID 504408, 2011;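 active means mean replicate activation of at least 50% with a set share of replicates each reaching 50%; inconclusive means only one of those two conditions met; inactive means mean below 50% and too few replicates reaching it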
HIF activator – HIF pathway transcriptional activators, primary screen, cell-based, U2OS HRE-luciferase, luminescence; U2OS HRE-luciferase reporter; normalized: DMSO 0%, desferrioxamine 100%; activation, % at 7.5 µM (by protocol); 300,000 compounds, 0.32% hits; AID 1910, 2009;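 active means mean activation of at least 10% of the iron chelator positive control signal, with at least half of replicates also reaching 10%; inconclusive means mean and replicate majority disagree about reaching 10%; inactive means mean and most replicates under 10%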
T cruzi inh – inhibitors of intracellular T. cruzi growth, primary screen, luminescence, NIH3T3 host cells; inhibition, % (no concentration beside the values); 300,000 compounds, 1.4% hits; T. cruzi beta-gal in NIH3T3, 90 h;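 active means mean inhibition across valid replicates above about 55%, limit read from the data; inconclusive means mean below that limit but half or more replicates reach it; inactive means mean below it, under half of replicates reach it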;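 further: signal also drops with host cell toxicity which is not excluded here; higher percent means less beta-gal luminescence so fewer parasites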
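System: mouse NIH/3T3 fibroblasts infected with β-gal-expressing T. cruzi Tulahuen C4 / Input: NIH/3T3 cells, 5,000 per well / Buffer or medium: Low-serum DMEM with 2% FBS / Probe or stimulus: 5000 reporter trypomastigotes per well / Schedule: ≥90 h infection period, 3 h prior cell attachment / Measured by: GalScreen luminescence, 60 min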
Calb FLC – C. albicans growth inhibition with fluconazole, primary screen, CaCi-2 strain, Alamar Blue fluorescence; C. albicans CaCi-2 + fluconazole, 48 h; growth inhibition, % (concentration not given with the values); 300,000 compounds, 0.57% hits;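 active means growth inhibition above about 58% in most replicates, limit read from the data, passing the limit was not always enough; inconclusive means exactly half the replicates above a set limit; inactive means most replicates below a set limit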;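 further: all wells also contain fluconazole at 8 µg/ml as a sub-toxic cotreatment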
HSF1 inh – HSF1 inhibitors in luciferase reporter cells, primary screen, cell-based, NIH3T3, luminescence. NIH3T3-HGL HSE-luciferase, MG132-induced, luminescence 8 h; active compounds read low. activity change, negative = inhibition, % at 7.5 µM (by protocol). 300,000 compounds, 0.77% hits;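 active means more than half of replicate wells show activity change below -50%, luminescence cut by over half; inconclusive means some wells, but at most half, below -50%; inactive means no replicate well below -50%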;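 further: luciferase reports HSF-1 transcriptional activity via heat shock element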
Hits are given with their value; – = inactive; ? = inconclusive; · = not tested or not shown. An excerpt weighted towards active compounds, which were near 4.4% of everything screened.

SMILES	HSF1 activator	HIF activator	T cruzi inh	Calb FLC	HSF1 inh
CCOc1ccc(NC(=O)CN(C)C(=O)c2cc3c(s2)CCCCC3)cc1OCC	–	–	–	–	–
COC(=O)C(C)N(C(=O)c1ccc(Cl)cc1)c1c(C)cccc1C (stereo not given)	–	–	–	–	–
CC1=C(C(=O)Nc2ccc(C)cc2C)C(c2cccs2)NC(=S)N1 (stereo not given)	–	–	–	–	–
CCOC(=O)c1cc(C#N)c(N2CCN(C)CC2)nc1-c1ccccc1	–	–	57	–	–
Fc1ccccc1Oc1nc(-c2ccncc2)nc2ccccc12	–	–	–	–	–
O=[N+]([O-])c1cccc(-c2nc(-c3ccccc3)no2)c1	56.1	–	–	–	–
Cn1c(=O)n(C)c2cc(/C=N/NC(N)=S)ccc21	–	–	–	–	–
CC(c1nc2ccccc2c(=O)[nH]1)N(C)c1ccc2ccccc2c1 (stereo not given)	–	–	–	–	–
O=C(Nc1nccs1)c1ccc(-c2ccc([N+](=O)[O-])cc2)o1	–	–	–	–	–
COc1cccc(CN2CCN(Cc3cccn3-c3cccnc3)CC2CCO)c1 (stereo not given)	56	–	–	–	–
Cc1[nH]c2ccccc2c1/C=N/Nc1nc(N2CCCCC2)nc(N2CCCCC2)n1	–	–	–	–	–
Cc1c(NC(=O)C(C)OC(=O)c2ccc([N+](=O)[O-])s2)c(=O)n(-c2ccccc2)n1C (stereo not given)	–	–	86	–	–
CC(C)c1ccc(CNc2ccc([N+](=O)[O-])cn2)cc1	71	–	–	–	–
O=C(NCCCn1ccnc1)c1c(F)cccc1F	–	–	–	–	–
CCN(CC)c1ccc(C(=O)N/N=C/c2ccccc2OC(F)F)cc1	–	–	–	?	–
CCC12CN3CC(CC)(CN(C1)C3c1ccc([N+](=O)[O-])o1)C2=O (stereo not given)	–	–	60	–	–
COc1ccc(NC(=O)c2c(N)no[n+]2[O-])cc1	–	–	–	101	–
O=C(CCNC(=O)c1ccccc1Cl)Nc1nc(-c2ccc3ccccc3c2)cs1	–	–	56	–	–
CCOc1ccc2nc(N(CCN(CC)CC)C(=O)c3ccc([N+](=O)[O-])cc3)sc2c1	–	–	54.9	–	–
COCCCNC(=O)c1cn(CCOC)c(=O)c2c1c1ccccc1n2C	–	–	–	–	–
NS(=O)(=O)c1ccc(CNc2nc(-c3cccnc3)nc3ccccc23)cc1	–	–	–	–	–
C[C@H](NC(=O)C1CCN(S(=O)(=O)c2ccccc2)CC1)C(=O)NCc1ccc(F)cc1	–	–	–	–	–
Cc1ccc(OC(F)F)c(NC(=O)Nc2cccc(C(F)(F)F)c2)c1	–	–	55	–	–
O=C(NCc1ccc2c(c1)OCO2)c1ccccc1Cl	–	–	–	–	–
O=C(COc1ccc(F)cc1)Nc1cc(S(=O)(=O)N2CCCCC2)ccc1N1CCCCC1	–	–	55.0	–	–
SMILES	HSF1 activator	HIF activator	T cruzi inh	Calb FLC	HSF1 inh
O=C(Oc1ccc(NC2=C(Cl)C(=O)c3ccccc3C2=O)cc1)c1ccc([N+](=O)[O-])cc1	–	–	63.3	?	–
CCCCN(CCCC)S(=O)(=O)c1ccc(NC(=O)c2cccs2)cc1	–	–	56	–	–
Cc1nnc(N/N=C\c2ccc(-c3ccccc3[N+](=O)[O-])o2)n1N	80	–	–	–	–
COc1ccc(CCNC(=O)C2CCN(S(=O)(=O)c3ccc(SC)cc3)CC2)cc1	–	–	–	–	–
COc1ccc(OC)c(/C=C/C(=O)Nc2ccc(OC)nc2)c1	–	–	–	112.8	–
Cc1ccc(NC(=S)c2nc3ccccc3[nH]2)cc1	–	–	–	85	–
O=C(NC(=S)Nc1ccc(N2CCOCC2)cc1)c1ccc2c(c1)OCCO2	–	–	–	–	–
CCn1c(O)c(C=C2N=c3ccccc3=N2)sc1=S	–	–	–	–	–
COc1ccc(/C=C/C(=O)N(c2ccccn2)C2CCCCC2)cc1OC	–	–	–	83	–
Cc1ccccc1OCc1nc2ccccc2[nH]1	–	–	–	–	–
COc1ccc(OC)c(-n2c(=O)c3ccccc3c3ccccc3c2=O)c1	59.3	–	–	–	–
Cc1ccccc1NCc1nc2ccccc2n1C	?	–	–	–	–
CCS(=O)(=O)Nc1ccc2[nH]c(=O)[nH]c2c1	78	–	–	–	–
COc1ccccc1NC(=O)Cn1cnc2c(cnn2-c2ccccc2)c1=O	–	–	–	91.4	–
COCCNc1ccc(-c2nn(C)c(=O)c3ccccc23)cc1[N+](=O)[O-]	–	–	–	–	–
O=C(CN1C2=NCCCN2c2ccccc21)c1ccc([N+](=O)[O-])cc1	–	–	59	–	–
C/C=C/c1c(F)c(F)c(Oc2ccc(C(=O)O)cc2)c(F)c1F	125	–	–	–	–
Cc1nnc(NC(=O)C23CC4CC(CC(C4)C2)C3)s1	–	–	–	–	–
O=C(Nc1cccc(N2C(=O)C=CC2=O)c1)c1cccs1	–	–	61	–	–
Cc1noc(C)c1COC(=O)c1ccccc1NC(=O)Cc1ccccc1	–	–	–	–	–
O=C1C(c2c(O)[nH]c3ccccc23)=Nc2ccccc21	–	–	–	·	–
CC1(C)CC(N2CCCCC2)=CC(=[N+]2CCCCC2)C1	–	–	77	–	–
O=C(CSC(=S)N1CCSCC1)c1ccc(Cl)cc1	–	–	–	–	–
CC(=O)N1c2ccc3ccccc3c2C(C)CC12CCCCC2 (stereo not given)	–	–	–	–	–
CN(Cc1ccccc1)C(=O)C1CCCN(Cc2cccc(Cl)c2)C1 (stereo not given)	–	–	60	–	–
SMILES	HSF1 activator	HIF activator	T cruzi inh	Calb FLC	HSF1 inh
Cc1cc(C(=O)NC2CCCN(Cc3ccccc3F)C2)n[nH]1 (stereo not given)	–	–	–	–	–
COc1cc2c3c(c1)C1(C(=O)N3C(C)(C)C=C2C)C(C#N)=C(N)Oc2cc(C)oc(=O)c21 (stereo not given)	–	–	–	–	–
COc1ccc(/C=C/C2=Nc3ccccc3NC(C)(C)C2)cc1OC	–	–	–	–	–
Cc1nnc(N/N=C/c2ccccc2O)n1N	71	–	–	–	–
COc1ccc(C2=NN(c3ccccc3)C(c3ccc(OC)c(OC)c3)C2)cc1 (stereo not given)	70.5	–	–	–	–
CC1SC(c2ccccc2)N(CC(O)c2ccc([N+](=O)[O-])cc2)C1=O (stereo not given)	–	–	–	–	–
